The list is not random: actives were taken first. Their share in the collection is about 2.6%.
CHT allo act: human CHT allosteric activation. CHT-expressing cells, membrane potential dye, choline EC20; active compounds read high; LV-AA mutant CHT in HEK293 cells. B-score at 10 µM. 310,000 compounds, 0.49% hits;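 active means initial fluorescence not abnormally high and integrated response B-score, plate-corrected, over 3 SD above library mean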
Target sequence (Q9GZV3 whole entry, looked up): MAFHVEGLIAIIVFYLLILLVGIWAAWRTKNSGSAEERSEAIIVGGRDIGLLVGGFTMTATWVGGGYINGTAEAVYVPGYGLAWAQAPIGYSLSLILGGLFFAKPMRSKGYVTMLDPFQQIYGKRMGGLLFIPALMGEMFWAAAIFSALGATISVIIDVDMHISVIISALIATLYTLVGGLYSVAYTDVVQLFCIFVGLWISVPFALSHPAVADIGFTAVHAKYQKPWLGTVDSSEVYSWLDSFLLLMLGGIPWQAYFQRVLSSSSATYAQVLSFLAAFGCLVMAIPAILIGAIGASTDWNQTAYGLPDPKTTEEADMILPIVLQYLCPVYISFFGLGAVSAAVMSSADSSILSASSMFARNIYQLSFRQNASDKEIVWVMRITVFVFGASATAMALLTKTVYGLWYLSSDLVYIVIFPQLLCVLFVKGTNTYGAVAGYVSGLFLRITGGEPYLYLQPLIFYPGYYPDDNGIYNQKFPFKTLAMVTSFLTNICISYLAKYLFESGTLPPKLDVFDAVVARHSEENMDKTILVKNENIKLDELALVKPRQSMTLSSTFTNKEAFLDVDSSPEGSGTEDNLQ
T cruzi inh: T. cruzi replication inhibition; T. cruzi beta-gal in NIH3T3, luminescence, 90 h; inhibition, % (test concentration not listed); 300,000 compounds, 1.4% hits; AID 1885;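 active means mean inhibition across valid replicates above about 55%, limit read from the data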;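 further: signal also drops with host cell toxicity which is not excluded here; higher percent means less beta-gal luminescence so fewer parasites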
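Incubation – ≥90 h infection period, 3 h prior cell attachment · System – NIH/3T3 fibroblasts plus reporter T. cruzi · Doses – compound pinned at 50 nL/well, DMSO · Read-out basis – percent inhibition of parasite-derived β-gal signal · Signal – luminescent β-galactosidase signal after 60 min lysis · Also added – 5000 T. cruzi trypomastigotes/well · Medium – Low-serum DMEM with 2% FBS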
PolyA inh: inhibitors of polyadenylation in S. cerevisiae | 300,000 compounds, 0.02% hits | activity score, % at 12 µM | S. cerevisiae SKY197-pL101 polyadenylation reporter, beta-gal luminescence; efflux-impaired pdr1/pdr3 knockout yeast; score 100 = 6 SD above DMSO | AID 1875;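 active means lowest replicate activity score at least 50, where 100 means six control SD above control mean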;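 further: yeast exposed to compound for 9 h at 30 °C; higher score means more reporter readthrough which indicates perturbed polyadenylation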
CHT inh: inhibitors of human choline transporter CHT | Q9GZV3 | CHT-expressing cells, membrane potential dye, choline response; active compounds read low | B-score at 10 µM | 310,000 compounds, 0.86% hits | AID 488975;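 active means B-score over 3 SD under the library average, and starting fluorescence ratio not unusually high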;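 further: choline stimulus applied at its EC90 after an EC20 pre-addition; B-score computed on integrated fluorescence ratio after choline addition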
CHT block conf: confirmation of human choline transporter CHT inhibitors. AID 493221. shares compounds with CHT inh. 2,400 compounds, 70% hits. CHT-expressing cells, choline membrane potential dye; LV-to-AA substituted CHT, HEK293 cells. CHT activity remaining % of control (active compounds read low), % at 10 µM;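 active means choline transporter activity left, mean of duplicates at 10 µM, below buffer-only control mean minus 3 SD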;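 further: depolarization triggered by choline at its EC90 following an EC20 pre-addition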
HEK293 MPD ctr: counter-screen for CHT inhibitors: effect in parental HEK293 cells; shares compounds with CHT inh; membrane potential dye, choline response; active = decrease or increase beyond buffer ±3SD; membrane potential ratio readout (active if shifted either direction beyond buffer ±3SD; no single direction) at 10 µM; 2,400 compounds, 4% hits; AID 493222;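 further: parental cells lack the transporter so any hit is non-specific; ratio is peak minus trough fluorescence over baseline after EC90 choline challenge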
A number is an active result; . = inactive; ? = inconclusive; / = not tested or not shown.

SMILES	CHT allo act	T cruzi inh	PolyA inh	CHT inh	CHT block conf	HEK293 MPD ctr
O=C(c1nn(-c2ccccc2)c(=O)c2ccccc12)N1CCN(c2ccccn2)CC1	.	.	.	-6	.	.
O=C(N/N=C\c1cccs1)c1ccccc1-n1cccc1	.	.	.	-5.3	.	.
COc1ccc(N(CC(=O)NCc2ccccc2OC)S(=O)(=O)c2ccccc2)cc1	.	.	.	.	/	/
Oc1ccc(-c2nc(-c3ccc(O)c(O)c3)cs2)cc1	.	.	.	-5	68%	.
COc1ccc(CC(=O)Oc2ccccc2Cl)cc1S(=O)(=O)N1CCOCC1	.	.	.	.	/	/
Cc1ccc(CSc2nnc(CCNC(=O)OC(C)(C)C)o2)cc1	.	.	.	-5.3	69%	.
CN(Cc1ccc(Br)cc1)C(=O)CCN1C(=O)c2cccc([N+](=O)[O-])c2C1=O	.	.	.	.	/	/
Cc1onc(-c2ccccc2)c1C(=O)OCC(=O)Nc1ccc2c(c1)OCO2	.	.	.	.	/	/
O=C(Nc1ccc(Cc2ccncc2)cc1)c1ccc(Cl)c([N+](=O)[O-])c1	.	.	.	.	/	/
O=C(CCc1nc(-c2ccccc2Cl)no1)Nc1cccnc1	.	.	.	.	/	/
COc1ccc(-c2nc(CN3CCCCC3c3nccn3C)c(C)o2)c(C)c1C (stereo not given)	.	.	.	.	/	/
Cc1cc(SCc2cc(=O)n3ccsc3n2)nc2ccccc12	.	.	.	-13	-1.4%	.
O=S(=O)(Nc1nc2ccccc2nc1Nc1cccc(S(=O)(=O)N2CCCCC2)c1)c1ccccc1	.	.	.	-7.4	53%	.
Fc1ccc(OCCOCCOc2cccc3[nH]ccc23)cc1	.	.	?	-5.3	.	.
CCN(CC(=O)Nc1cccc(OC)c1)c1ncnc2sc(C)c(C)c12	.	.	.	-5.5	69%	.
COc1ccc(-c2cc(=O)oc3cc(OCC(=O)NCc4ccccn4)ccc23)cc1	.	.	.	.	/	/
CCn1cc(CN2CCC(n3nccc3NC(=O)CCc3ccccc3)CC2)cn1	.	.	.	.	/	/
Cc1ccc(-c2nnc(N3CC(C)OC(C)C3)c3ccccc23)cc1 (stereo not given)	.	.	.	-7.5	59%	.
CCOC(=O)c1cccc(NC(=O)Nc2cc(OC)ccc2OC)c1	.	.	.	.	/	/
CCC1CCCCN1CCCNC(=O)c1ccc2c(c1)c(C)c(C)n2C (stereo not given)	.	.	.	-5.7	35%	.
Cc1nnc(NC(=O)c2nc(S(=O)(=O)Cc3ccccc3)ncc2Cl)s1	.	.	.	-11	28%	.
COc1ccc(C)cc1NC(=O)C1CCN(C(=O)c2ccc(C(C)(C)C)cc2)CC1	.	.	.	.	/	/
Cn1c(=O)c(C#N)c(-c2ccc(F)cc2)c2cc(C(=O)c3cc(Cl)cc(Cl)c3O)cnc21	.	.	.	-8.2	53%	.
Cc1cc(C)n2nc(SCC(=O)NC3CCCCC3)nc2n1	.	.	.	.	/	/
C=CCOc1ccc2ccccc2c1CNCCCN1CCOCC1	.	.	.	.	/	/
SMILES	CHT allo act	T cruzi inh	PolyA inh	CHT inh	CHT block conf	HEK293 MPD ctr
CCCCCn1c(=O)[nH]c2cc(C(=O)NCCCN3CCCCC3CC)ccc2c1=O (stereo not given)	.	.	.	-6	41%	.
CCCc1nnc(NC(=O)COC(=O)c2cc(C)nc3ccccc23)s1	.	.	.	.	/	/
COc1ccccc1/C=C1\SC(=O)N(CC(=O)NCCCn2ccnc2)C1=O	.	.	.	-7.1	69%	.
Cc1cccc(NC(=O)CN2C(=O)S/C(=C\c3ccc(O)c([N+](=O)[O-])c3)C2=O)c1	.	.	.	.	/	/
Cc1ccccc1CNS(=O)(=O)c1ccc2c(c1)OCCO2	.	.	.	-5.8	64%	.
CCOc1ccc(S(=O)(=O)N2CCCCC2)cc1NC(=O)CN1C(=O)NC(C)(c2ccc(C)cc2)C1=O (stereo not given)	.	.	.	.	/	/
CC(C)(C)c1cc(C(F)(F)F)nc(SCCCNC(=O)c2ccco2)n1	.	.	.	-5.5	.	.
COc1ccccc1C(=O)Nc1ccc2c(c1)nc(CN1CCCCC1)n2C	.	.	.	.	/	/
CCOc1ccc(S(=O)(=O)Nc2cccc(C(=O)NCC(c3ccccc3)N(C)C)c2)cc1 (stereo not given)	.	.	.	-7.6	16%	.
CC1(C)Cc2cccc(Oc3cc(NN4CCCCC4)c([N+](=O)[O-])cc3[N+](=O)[O-])c2O1	.	.	.	.	/	/
O=C(O)C1CCC(N2C(=O)c3c(Cl)c(Cl)c(Cl)c(Cl)c3C2=O)CC1 (stereo not given)	.	.	.	.	/	/
CCCc1ccc(OCc2ccc(C(=O)NCc3cccnc3)o2)c(OC)c1	.	.	.	-5.7	68%	.
CCOc1cc(/C=N/NC(=O)CN2CCCCC2)ccc1OCc1cccc(Cl)c1	.	.	.	-6.6	49%	.
Cn1nnnc1SCC(=O)NC1CCCC1	.	.	.	.	/	/
Cc1ccc(-c2csc(NC(=O)c3ccc(F)cc3)c2C(=O)O)cc1	.	.	.	-6.4	53%	.
Clc1ccc2c(N3CCCC3)ccnc2c1	.	.	.	-8	26%	.
O=C(CCc1ccccc1)c1c(O)cc(O)cc1O	.	.	.	-7.9	40%	.
N#C/C(=C\c1ccc(-c2cccc([N+](=O)[O-])c2)o1)c1nnc(N2CCOCC2)n1-c1ccccc1	.	.	.	.	/	/
CC(=O)O/N=C(\N)c1cnn2c(C(F)(F)F)cc(C(F)(F)F)nc12	.	.	.	.	/	/
O=C(Oc1ccccc1C(=O)N1CCOCC1)c1ccc(F)cc1	.	.	.	-8.2	.	.
CCN(CC)S(=O)(=O)c1cc(C(=O)Nc2nncs2)c(Cl)cc1Cl	.	.	.	-9.5	50%	.
COc1cc(/C=C2\SC(=Nc3ccccc3OC)NC2=O)ccc1O	.	.	.	-5.4	.	.
COc1ccc(N2Cc3ccc(OC)c(OC)c3C2=O)cc1	.	.	.	.	/	/
Cc1cccc(OCC(=O)Nc2nccs2)c1C	.	.	.	.	/	/
O=C(c1cccc(C(F)(F)F)c1)N1CCC2(CC1)NCCc1[nH]cnc12	.	.	.	.	/	/
Cc1ccc2c(c1)c1c3n2CCN=C3CCC1	.	.	.	.	/	/
COc1ccc(CCNC(=O)C(C)c2ccc([N+](=O)[O-])cc2)cc1 (stereo not given)	.	.	.	-5.5	.	.
O=S(=O)(NC1CCN(Cc2ccccc2)CC1)c1ccc2ccccc2c1	.	.	.	-5.7	.	.
CCNC(=O)/C(C#N)=C/c1c(N2CCN(c3ccccc3)CC2)nc2c(C)cccn2c1=O	.	.	.	.	/	/
